Source: PubChem BioAssay (several laboratories)
An excerpt weighted towards active compounds, which were near 3% of everything screened.
Lipid droplet – hepatic lipid droplet formation modulation; AID 1656; hit rate 0.4% among 240,000; inhibition, % at 6.5 µM; AML12 mouse hepatocytes, oleate lipid droplets, BODIPY imaging;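 active = lipid droplet intensity inhibited by at least 50%, with more than 500 cells counted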
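Test system: AML12 hepatocytes (mouse); reagent: oleate loading, 100 µM; dosing: one dose, 6.5 µM compound; incubation: overnight exposure; signal: fluorescence imaging, 20x objective, two fields per well; read-out basis: % inhibition of corrected integrated BODIPY droplet signal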
aDG glyco act – alpha-DG glycosylation activation. Pro5-aDG cells, alpha-DG glycosylation AlphaScreen (IIH6); 0% Pro5, 100% B10-LARGE cell signal. activation, % at 10 µM. hit rate 0.22% among 360,000. AID 624168;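 active = activation of at least 8% versus controls, or a plate z-score of at least 8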;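 also: Pro5 are CHO cells carrying HIG-tagged alpha-DG that lacks glycosylation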
GASC-1 inh – blocks human GASC-1 demethylase activity | hit rate 0.069% among 330,000 | inhibition, % at 2.35 µM | GST-JMJD2C(1-420) H3K9me3 demethylation, DELFIA europium | Q9H3R0 | AID 2099;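 active = more than half of a compound's replicate wells show inhibition beyond 50%, single wells judged on their own value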;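 also: signal counts dimethyl H3K9 product captured on neutravidin plate; 0% = median of DMSO wells and 100% = 0.3 times that DMSO median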
Target sequence (Q9H3R0 1-420 limits assumed): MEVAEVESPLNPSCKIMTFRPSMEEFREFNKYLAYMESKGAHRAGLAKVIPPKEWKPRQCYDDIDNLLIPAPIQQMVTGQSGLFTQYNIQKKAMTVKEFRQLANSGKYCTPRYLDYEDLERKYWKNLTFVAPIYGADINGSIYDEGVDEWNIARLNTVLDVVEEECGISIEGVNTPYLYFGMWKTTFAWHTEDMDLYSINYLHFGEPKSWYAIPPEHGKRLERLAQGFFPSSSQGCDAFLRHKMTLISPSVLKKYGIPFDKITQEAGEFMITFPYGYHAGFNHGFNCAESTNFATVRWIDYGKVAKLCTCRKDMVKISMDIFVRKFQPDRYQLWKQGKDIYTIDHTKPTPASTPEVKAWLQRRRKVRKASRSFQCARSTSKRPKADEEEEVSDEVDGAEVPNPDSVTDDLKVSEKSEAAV
GC-B act – GC-B (human) receptor activation | AID 1920062 | HEK293-GC-B cells, CNP EC30, cGMP TR-FRET; 0% at EC30 CNP, 100% saturating CNP | activation, % at 10 µM | hit rate 0.11% among 370,000;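 active = activation at 10 µM reaching about 35% in either raw or pattern-adjusted values, limit read from the data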
GC-A act – GC-A (human) enzyme activation | HEK293 GC-A cells, cGMP TR-FRET, EC30 ANP; 0% at EC30 ANP, 100% saturating ANP | activation, % at 10 µM | hit rate 0.14% among 370,000; in the data active = activation above about 40%
NR3A LBD binder – NR3A (human) ligand-binding domain modulation. AID 1259313. Tm shift relative to glycine control, % at 25 µM. NR3A LBD differential scanning fluorimetry, Tm shift; 0% = protein alone, 100% = glycine-bound protein. hit rate 2.5% among 340,000;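 active = melting temperature shift of at least 10% of the positive control shift, at one fixed dose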
Lipid drop inh – hepatic lipid droplet formation inhibition, confirmed; shares compounds with Lipid droplet; AML12 mouse hepatocytes, BODIPY lipid droplet imaging; droplets induced with 100 µM oleic acid; inhibition, % at 5.2 µM; hit rate 65% among 870; AID 463183;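 active = inhibition of lipid droplet metric at least 50%, with more than 300 cells in each of four replicates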;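 also: plate controls were DMSO with oleic acid for no effect and 5 µM Triacsin-C for full effect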
AML12 cytotox – counter-screen for cytotoxicity in AML12 mouse hepatocytes | AID 463200 | hit rate 3% among 870 | z-score at 5 µM | DAPI nuclear morphology cytotoxicity imaging; stronger effect = higher value; cells fed 100 µM oleate overnight | shares compounds with Lipid droplet; in the data active = z-score above about 6.3;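 also: compound exposure lasted overnight at 37 °C before fixation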
AML12 tox conf – AML12 hepatocyte cytotoxicity, confirmed | cytotoxicity, % at 50 µM | 530 tested, under 10 active | AML12 mouse hepatocyte viability, ATP luminescence; cells loaded with 100 µM oleic acid | shares compounds with Lipid droplet;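 active = cytotoxicity above 50% in each of four replicates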;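 also: compound exposure lasted overnight at 37 °C before the ATP read; 0% = DMSO-treated cells and 100% = wells with no cells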
Active calls of the source: *; . = no result given.

SMILES	Lipid droplet	aDG glyco act	GASC-1 inh	GC-B act	GC-A act	NR3A LBD binder	Lipid drop inh	AML12 cytotox	others
CCc1ccccc1NC(=O)COc1ccc(C(=S)N2CCCC2)cc1	55*	0	-1	3	6	2	38	0.095
O=C(Nc1cccc(-c2nc3ccccc3[nH]2)c1)c1ccco1	.	0	-9	13	14	7	.	.
CCOc1ccc(C(=O)NC2CCCCCCC2)cc1	.	0	-14	6	8	-1	.	.
OCCCNc1cc(-c2ccnc(Nc3cccc(Cl)c3)n2)ccn1	77*	1	4	3	15	-13	90*	27*
Cc1ccc(N2C(=O)c3ccccc3NC2(C(=O)O)c2ccccc2)cc1Cl (stereo unspecified)	50*	0	-7	5	6	-1	60	1.4	AML12 tox conf=31
CCOC(=O)C1=CC[C@@H](c2ccccc2)N(S(=O)(=O)c2ccc(C)cc2)[C@H]1/C=C/c1ccccc1	.	0	.	-4	-1	.	.	.
Cc1ccc(S(=O)(=O)N2CCN(C(=O)COC(=O)/C=C/c3ccc([N+](=O)[O-])cc3)CC2)c(C)c1	.	0	8	-2	-3	0	.	.
COc1ccc(/C=C(/NC(=O)c2cccs2)C(=O)Nc2ccc(C)cc2)cc1OC	61*	0	0	8	0	-1	100*	0.21	AML12 tox conf=9
C[C@H]1C2CC(OC(=O)NCCCc3ccccc3)C(C2)[C@H]2CCCCN21 (stereo partly specified)	.	.	.	3	-1	.	.	.
O=C(CSc1nc(O)cc(=O)[nH]1)N1c2ccccc2Sc2ccccc21	56*	0	5	-7	1	-1	9	0.47
O=C1CCC[C@H]2Cc3nc4cc5c(cc4cc3C[C@]23CCCN13)OCO5	.	.	.	-8	-3	.	.	.
Cc1[nH]c2ccccc2c1/C=N/NC(N)=S	6	0	-13	-2	-3	-1	.	.
O=C1[C@H]2C[C@@]3(n4ccc5ccccc54)c4ccccc4N(S(=O)(=O)c4ccccc4)[C@H]3N2C(=O)CN1Cc1ccccc1	.	.	.	7	-2	.	.	.
COc1ccccc1NS(=O)(=O)c1ccc(N/N=C/c2c(C)nn(-c3ccccc3)c2N2CCCC2)c([N+](=O)[O-])c1	100*	-1	-5	0	-5	1	114*	-1	AML12 tox conf=25
Cc1ccc(CONC(=O)c2ccc([N+](=O)[O-])cc2)cc1	.	0	14	5	-1	-2	.	.
Nc1nc(-c2ccccc2)c(N=Nc2cccc3ccccc23)s1	113*	-1	-5	-9	2	6	115*	0.42	AML12 tox conf=44
C=CCNc1cccc2c1S(=O)(=O)N[C@H](C)CO2	.	.	.	4	-1	.	.	.
O=S(=O)(c1cccs1)N1CCCc2nc(-c3ccccc3)ccc21	.	.	.	2	2	.	.	.
CC(=O)[C@H]1CC[C@H]2[C@@H]3C=CC4=CC(=O)CC[C@@]4(C)[C@@H]3CC[C@]12C	.	0	.	3	3	-2	.	.
COc1ccc(CCNC(=O)CC(c2ccccc2)c2cc(C)ccc2O)cc1OC (stereo unspecified)	53*	0	-24	.	.	-2	30	0.95
FC(F)(F)c1cc(N2CCOCC2)nc(-c2ccccc2)n1	0	0	-3	-3	3	-3	.	.
CCC(C(=O)NCc1cccc(C)c1)n1nc(C)c2c(C)n(-c3ccccc3)nc2c1=O (stereo unspecified)	64*	0	7	-4	-7	0	78*	-0.53	AML12 tox conf=22
CCCCN1CC(=O)N2[C@H](C[C@@]3(C)c4ccccc4N(S(=O)(=O)c4ccccc4)[C@@H]23)C1=O	.	.	.	3	1	.	.	.
